From ChEMBL document CHEMBL1124794, “Synthesis, chemistry, and antineoplastic activity of alpha-halopyridinium salts: potential pyridone prodrugs of acylated vinylogous carbinolamine tumor inhibitors” (J Med Chem, 1990)
Values joined by “and” are separate entries in the source; they are usually repeats but may differ in a detail not shown here. Equal values may be shown once. Each block holds one compound with its values, some of them ahead of it.

What was measured:
[1] = Effect of pH on carbamate hydrolysis in 0.05 M buffer concentration at the pH 3.5, 25 degree C.; format: ADME
Procedure, shortened: (§1)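 Bis-carbamate in acetonitrile–water (1:1; buffer added to a 0.5 mg/mL acetonitrile solution), 0.05 M buffer, ionic strength 0.136 (KCl), 25 ± 0.1 °C. Buffers: phosphate pH 2.0; citrate pH 3.0–3.5; succinate pH 4.0; acetate pH 5.0; phosphate pH 6.0–8.0; borate pH 9.0; carbonate pH 10.0. HPLC bis-carbamate peak-area loss, ln(area0/areat) vs time slope = kobs. Duplicates averaged.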

[2] = Effect of pH on carbamate hydrolysis in 0.05 M buffer concentration at the pH 4.0, 25 degree C.; format: ADME; procedure, shortened: as §1
[3] = Effect of pH on carbamate hydrolysis in 0.05 M buffer concentration at the pH 8.0, 25 degree C.; format: ADME; procedure, shortened: as §1
[4] = Half life at the buffer concentration of 0.01 M.; format: ADME
Procedure, shortened: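 Bis-carbamate in acetonitrile–water (1:1), 25 ± 0.1 °C. Citrate buffer at pH 3.0 or phosphate buffer at pH 7.4, at 0.01, 0.025 or 0.05 M, ionic strength 0.136 (KCl). Kinetics followed by HPLC as the decrease in bis-carbamate peak area. The regression slope of ln(area0/areat) vs time gave pseudo-first-order kobs. Duplicates averaged.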

[5] = Half life at the pH 10.0; format: ADME; conditions: buffer; procedure, shortened: as §1
[6] = Half life at the pH 3.0; format: ADME; conditions: buffer; procedure, shortened: as §1
[7] = Half life at the pH 5.0; format: ADME; conditions: buffer; procedure, shortened: as §1
L1210 [8] = assay: In vivo activity against murine L1210 tumor system at the dose of 166.7 mg/kg, activity expressed as body weight difference; T-C; format: functional, Mus musculus
Procedure, shortened: (§2)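 L1210 lymphocytic leukemia: ascitic fluid with ca. 10^6 cells injected ip into CD2F1 mice. Dosing started 24 h after inoculation and was repeated daily for five doses in total, from solutions or suspensions made fresh each day. Toxicity day survivors were scored on day 5. Body weight difference is day 5 minus day 1. %T/C is based on median survival time versus controls.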

L1210 [9] = assay: In vivo activity against murine L1210 tumor system at the dose of 100 mg/kg, activity expressed as KE; format: functional, Mus musculus
[10] = In vivo activity against murine M5076 tumor system at the dose of 100 mg/kg, activity expressed as %T/C.; format: functional, Mus musculus
Procedure, shortened: (§3)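 M5076: ascitic fluid with ca. 10^6 cells inoculated ip into CD2F1 mice. Dosing started 24 h after inoculation and was then given every 4 days for four doses in total, from solutions or suspensions made fresh each day. Toxicity day survivors were scored on day 5. Body weight difference is day 14 minus day 1. %T/C is based on median survival time versus controls.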

[11] = In vivo activity against murine M5076 tumor system at the dose of 21.6 mg/kg, activity expressed as %T/C.; format: functional, Mus musculus; procedure, shortened: as §3
[12] = In vivo activity against murine M5076 tumor system at the dose of 166.7 mg/kg, activity expressed as TDS; 4/10; format: functional, Mus musculus; procedure, shortened: as §3
[13] = In vivo activity against murine M5076 tumor system at the dose of 166.7 mg/kg, activity expressed as body weight difference; T-C; format: functional, Mus musculus; procedure, shortened: as §3
[14] = In vivo activity against murine M5076 tumor system at the dose of 21.6 mg/kg, activity expressed as body weight difference; T-C; format: functional, Mus musculus; procedure, shortened: as §3
P388 [15] = assay: In vivo activity against P388 Lymphocytic Leukemia in CD2F1 mice at the dose of 200 mg/kg, activity expressed as TDS; 6/6; format: functional, Mus musculus
Procedure, shortened: (§4)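 CD2F1 mice were inoculated with ascitic fluid holding ca. 10^6 P388 cells. Drug was given daily from 24 h after inoculation, from solutions or suspensions made fresh each day, some as a saline suspension. TDS is survivors/initial animals on day 5. BWD is body weight on day 5 minus day 1. %T/C compares median survival of treated and control mice.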

P388 [16] = assay: In vivo activity against P388 Lymphocytic Leukemia in CD2F1 mice at the dose of 100 mg/kg, activity expressed as TDS; 5/6; format: functional, Mus musculus; procedure, shortened: as §4
P388 [17] = assay: In vivo activity against P388 Lymphocytic Leukemia in CD2F1 mice at the dose of 100 mg/kg, activity expressed as % T/C; format: functional, Mus musculus; procedure, shortened: as §4
[18] = Effect of Ionic strength (0.25 M NaCl)on the hydrolysis of pyridinium Moity in 0.02 M buffer concentration, pH 7.4,25 degree C; format: ADME
Procedure, shortened: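 Pyridinium salt in 0.02 M phosphate buffer, pH 7.4, 25 °C, with NaCl varied 0.10–1.0 M. Loss of the pyridinium chromophore's UV absorbance maximum (conversion to pyridone) followed over time. Pseudo-first-order kobs and half-life derived from that decay.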

[19] = Effect of pH on the hydrolysis of pyridinium Moity in 0.05 M buffer concentration at the pH 6.5; format: ADME
Procedure, shortened: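 Pyridinium salt in 0.05 M phosphate buffer, pH 6.0–8.0 (set by pH meter), ionic strength 0.25 M, 25 °C. Decrease in the pyridinium UV absorbance maximum followed over time to give pseudo-first-order kobs and half-life.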

[20] = Effect of phosphate buffer on the hydrolysis of alpha Fluoropyridinium Moity at the concentration of 0.02M, pH 8.0, 25 degree C; format: ADME
Procedure, shortened: (§5)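 α-Fluoropyridinium hydrolysis to pyridone in phosphate buffer at 0.02, 0.05 or 0.10 M, pH 6.5 or 8.0, ionic strength […] °C. Pyridinium UV absorbance maximum followed with time to give pseudo-first-order kobs and half-life.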

[21] = Effect of phosphate buffer on the hydrolysis of alpha Fluoropyridinium Moity at the concentration of 0.05M, pH 8.0,25degree C; format: ADME; procedure, shortened: as §5
[22] = Effect of phosphate buffer on the hydrolysis of alpha Fluoropyridinium Moity at the concentration of 0.10M, pH 8.0, 25 degree C.; format: ADME; procedure, shortened: as §5
[23] = Half life at the buffer concentration of 0.02 M.; format: ADME; procedure, shortened: as §5
MX1 [24] = assay: In vivo activity against murine MX-1 tumor system at the dose of 37.5 mg/kg, activity expressed as %T/C.; format: functional, Mus musculus
MX1 [25] = assay: In vivo activity against murine MX-1 tumor system at the dose of 75 mg/kg, activity expressed as %T/C.; format: functional, Mus musculus
MX1 [26] = assay: In vivo activity against murine MX-1 tumor system at the dose of 75 mg/kg, activity expressed as TDS; 4/6; format: functional, Mus musculus
L1210 [27] = assay: In vivo activity against murine L1210 tumor system at the dose of 25 mg/kg, activity expressed as body weight difference; format: functional, Mus musculus; procedure, shortened: as §2
[28] = In vivo activity against murine M5076 tumor system at the dose of 50 mg/kg, activity expressed as KE; format: functional, Mus musculus
P388 [29] = assay: In vivo activity against P388 Lymphocytic Leukemia in CD2F1 mice at the dose of 100 mg/kg, activity expressed as body weight difference; format: functional, Mus musculus; procedure, shortened: as §4
P388 [30] = assay: In vivo activity against P388 Lymphocytic Leukemia in CD2F1 mice at the dose of 25 mg/kg, activity expressed as body weight difference; format: functional, Mus musculus; procedure, shortened: as §4
P388 [31] = assay: In vivo activity against P388 Lymphocytic Leukemia in CD2F1 mice at the dose of 50 mg/kg, activity expressed as body weight difference; format: functional, Mus musculus; procedure, shortened: as §4
P388 [32] = assay: In vivo activity against P388 Lymphocytic Leukemia in CD2F1 mice at the dose of mg/kg, activity expressed as KE; format: functional, Mus musculus
[33] = Half life at the concentration of 0.05 M.

K obs [1]: 0.0214 min⁻¹
K obs [2]: 0.0149 min⁻¹
K obs [3]: 0.0128 min⁻¹
T1/2 [4]: 19.86 min and 52.31 min
half-life [5]: 52.3 min
half-life [6]: 22.8 min
half-life [7]: 50 min
Structure (SMILES): CC(C)NC(=O)OCc1c(COC(=O)NC(C)C)c(-c2ccn(C)c(=O)c2)n2c1CCC2
BWD (L1210 [8]): -3.8 g
KE (L1210 [9]): -0.22
T/C [10]: 122%
T/C [11]: 107%
TDS [12]: 4
BWD [13]: -5.8 g
BWD [14]: 1.7 g
TDS (P388 [15]): 6
TDS (P388 [16]): 5
T/C (P388 [17]): 148%

K obs [18]: 0.02 min⁻¹
K obs [19]: 0.0153 min⁻¹
K obs [20]: 0.0132 min⁻¹
K obs [21]: 0.02 min⁻¹
K obs [22]: 0.036 min⁻¹
half-life [23]: 52.5 min
T1/2 [33]: 96.2 min
Structure (SMILES): CC(C)NC(=O)OCc1c(COC(=O)NC(C)C)c(-c2cc[n+](C)c(F)c2)n2c1CCC2.[I-]
T/C (MX1 [24]): 69%
T/C (MX1 [25]): 34%
TDS (MX1 [26]): 4
BWD (L1210 [27]): 0.6 g
KE [28]: -1.59
BWD (P388 [29]): -7.6 g
BWD (P388 [30]): -1 g
BWD (P388 [31]): -0.8 g
KE (P388 [32]): 1.25
